This excerpt belongs to a sample that is enriched for hits.
RORa inhibitor = RORA (human) inhibition; P35398; CHO-K1 Gal4-RORA LBD luciferase reporter, luminescence; inhibition, % at 10 µM; 0.43% of 65,000 active;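 active = inhibition above the mean of all tested compounds plus 3 SD, cut at about 52% in these data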;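 also: 0% = RORA-transfected cells with DMSO and 100% = mock-transfected cells lacking RORA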
Target sequence (P35398 whole entry, looked up, the tested form may be a part): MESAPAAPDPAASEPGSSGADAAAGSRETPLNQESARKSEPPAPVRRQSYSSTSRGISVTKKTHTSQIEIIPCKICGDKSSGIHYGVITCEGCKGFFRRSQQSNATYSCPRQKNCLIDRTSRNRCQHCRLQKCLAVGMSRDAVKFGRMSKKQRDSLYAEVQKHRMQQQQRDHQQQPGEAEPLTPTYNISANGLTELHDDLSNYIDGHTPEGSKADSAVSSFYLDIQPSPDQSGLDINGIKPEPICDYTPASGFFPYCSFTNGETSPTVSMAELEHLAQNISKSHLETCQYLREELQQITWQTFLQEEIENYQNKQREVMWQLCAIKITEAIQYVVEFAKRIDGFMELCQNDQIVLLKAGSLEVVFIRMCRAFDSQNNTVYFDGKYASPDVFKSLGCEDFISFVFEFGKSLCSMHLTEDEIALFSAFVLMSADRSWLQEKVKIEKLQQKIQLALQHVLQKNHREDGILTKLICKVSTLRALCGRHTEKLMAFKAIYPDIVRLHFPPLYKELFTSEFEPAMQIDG
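Test system: CHO-K1 cells with Gal4-hRORA LBD fusion and pG5-luc reporter / Compound: single concentration per compound, 10 µM final / Schedule: 20 h compound treatment, 37 °C / Signal: luminescence from basal luciferase reporter expression / Read-out: % inhibition / Control set: mock-transfected cells as 100%, +RORA DMSO cells as 0% / Replicates: tested once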
* marks the source's active call; other numbers are inactive results.

SMILES	RORa inhibitor
COC(=O)c1ccc(NC(=O)C2CCCN(S(=O)(=O)c3cnc[nH]3)C2)cc1 (configuration not stated)	6
c1ccc(-c2onc3cc4c(cc23)OCCO4)cc1	-74
Cc1ccc(-c2nc(-c3ccccn3)no2)cc1Cl	81*
COc1cc2ccccc2cc1C(=O)Nc1cccnc1	-77
CCC(C(=O)Nc1ccccc1OC)n1c(C(=O)OC)cc2ccsc21 (configuration not stated)	5
COc1ccc(CN(CC(=O)NCC2CCCO2)C(=O)CCC(=O)Nc2cc(C)ccn2)cc1 (configuration not stated)	-9
COc1cccc2c1C(=O)c1c(O)c3c(c(O)c1C2=O)C[C@@](O)(C(C)=O)C[C@@H]3O[C@H]1C[C@H](N)[C@H](O)[C@H](C)O1	78*
CC(C)CCn1nnnc1C(c1ccc(F)cc1)N1CCN(C(=O)c2ccco2)CC1 (configuration not stated)	12
Cc1cc(C)n(-c2ccc(C(=O)Nc3ccc4c(c3)OCCO4)cc2)n1	-75
CCOC(=O)c1c(C)c(C(=O)NCc2ccc3c(c2)OCO3)c(C)n1C	6
COc1ccc(N2CCN(C(=O)C3CCC(Cn4c(=S)[nH]c5ccccc5c4=O)CC3)CC2)cc1 (configuration not stated)	-18
CC1CCN(c2nc3ccc(C(=O)O)cc3s2)CC1	92*
CCOC(=O)C1CCCN(C(=O)C2CCN(S(=O)(=O)c3cnc[nH]3)CC2)C1 (configuration not stated)	10
Cc1cc(C(=O)Nc2cccc(C(=O)O)c2)oc1C	74*
Cc1cc(C(=O)Nc2ccccn2)no1	-8
Cc1[nH]nc(N=CC2=C(O)CC(C)(C)CC2=O)c1-c1ccc(Cl)cc1	-83
Cc1cc(C)nc(Sc2c(F)c(F)c(C(F)(F)F)c(F)c2F)n1	6
CN(CC(=O)NC1CCCCC1)S(=O)(=O)c1cccc2nsnc12	1
COc1ccc(-c2nsc3c(N4CCN(S(=O)(=O)c5ccccc5)CC4)ncnc23)cc1	14
O=C(NCC1CCCO1)c1ccc2nc(N3CCCCC3)sc2c1 (configuration not stated)	-59
CCCN1C(=O)c2ccc(C(=O)Nc3cc(C)on3)cc2C1=O	9
CCC(NC(=O)Nc1nnc(C(F)(F)F)s1)(C(F)(F)F)C(F)(F)F	94*
O=C(O)c1ccccc1C(=O)Nc1ccccn1	12
COc1ccccc1N1CCN(CC(=O)Nc2ccc(C)c(F)c2)CC1	-2
CCOc1ccc(C2=Nn3c(nnc3-c3ccccc3OC)SC2)cc1	54*
SMILES	RORa inhibitor
CCOC(=O)N1CCC(NC(=O)Cn2cc3c(n2)CCCC3)CC1	-6
O=C(NCc1cccs1)c1noc2c1CCCC2	-55
Cc1cc2ccccc2c(=O)n1CC(=O)Nc1ccc2c(c1)OCO2	3
c1ccc(-c2noc(-c3ccc4ccccc4c3)n2)nc1	92*
Cc1ccc(OCC(=O)N2CCC(N3CCCCCC3)CC2)cc1	-8
O=C(/C=C\Nc1ccc2c(c1)OCO2)c1ccccn1	85*
CCc1nnc2c3cnn(-c4ccc(C)c(C)c4)c3ncn12	-57
CCOC(=O)Cc1cc(=O)n2[nH]c(C)c(-c3ccccc3)c2n1	-6
COc1cc(CSc2nnnn2-c2ccc(C)cc2)cc(OC)c1OC	72*
Nc1ccc(-c2nc3c(Cl)cc(N)cc3[nH]2)cc1	79*
Clc1cccc(-c2nc(-c3ccccn3)no2)c1	62*
COc1ccc(C(=O)CN2CCN(c3ccc(F)cc3)CC2)cc1OC	14
CCS(=O)(=O)n1nc(-c2ccccc2)cc1N	0
Cc1ccc(-c2noc(CCC(=O)NCc3ccc4c(c3)OCO4)n2)cc1	25
COc1ccc(OCc2cccc(C(=O)O)c2)cc1	94*
COc1ccc(OCCCSc2ncccn2)cc1	-63
O=C(O)c1ccc(COc2ccc(CO)cc2Cl)cc1	-5
C=CCSc1nc2ccccc2n1Cc1nnc(-c2cccs2)o1	18
CS(=O)(=O)c1nc(-c2cccs2)cc(C(F)(F)F)n1	78*
Cc1cc(C)n2nc(SCc3cc(=O)n4ccccc4n3)nc2n1	-11
Cc1cc(C(=O)Nc2c(F)cc(F)cc2Br)c(C)o1	18
O=C(NCCCN1CCOCC1)C1CC(=O)N(C2CCCCC2)C1 (configuration not stated)	13
Cc1cccc(-c2noc(Cc3ccc(Cl)cc3)n2)c1	-12
COc1ccc(C2CCCN2C(=O)Nc2cccc(C(C)=O)c2)cc1OC (configuration not stated)	-5
Cc1ccc(NC2=Nc3ccccc3CS2)cc1	61*
SMILES	RORa inhibitor
Cc1ccc(S(=O)(=O)N2CCC(C(=O)N3CCC(C(=O)NCc4cccnc4)CC3)CC2)cc1	10
Cc1oc2cc(O)cc(O)c2c(=O)c1-c1ccc2c(c1)OCCCO2	-58
COc1ccc(-c2nnc(SCc3nnc(-c4ccccc4)o3)n2C)cc1OC	-53
O=C1Nc2cc(Cl)cnc2N2CCCC12 (configuration not stated)	-9
COc1nc(-c2ccccc2)cc(-c2ccc(OC)c(OC)c2)n1	-13
COc1ccc(CNC(=O)C2CSC(=O)C2)cc1 (configuration not stated)	11
Cc1nc2c(c(=O)n1CC1CCCO1)c1nc3ccccc3nc1n2CC(C)C (configuration not stated)	18
O=C(Nc1nc(-c2nc3ccccc3s2)cs1)C1CC1	-51
COC(=O)C(O)(NC(=O)NC(C)=O)C(F)(F)F (configuration not stated)	-28
CCc1ccc(OCc2nc(-c3ccccn3)no2)c(Br)c1	10
CCCCNC(=O)c1cc2c(=O)n3cccc(C)c3nc2n(Cc2ccncc2)c1=N	20
CC1=C(C(N)=O)C(c2ccccc2)n2nc(-c3cccc(C)c3)nc2N1 (configuration not stated)	-2
Clc1ccc(C2=Nn3c(nnc3-c3n[nH]c4c3CCC4)SC2)cc1	17
CC#CCCCC(=O)Nc1cccc(C(=O)O)c1	-56
CC(C)OCCCNC(=O)C1CCC(=O)N1C(C)C (configuration not stated)	16
COc1ccc(CN2C(=O)CCC2(C)C(=O)NC2CCCCCC2)cc1 (configuration not stated)	4
Cc1cc(C)n2nc(SCC(=O)c3cc(C)n(-c4cc(C)on4)c3C)nc2n1	55*
CCCNc1nc2c(c(=O)n(C)c(=O)n2C)n1CCc1ccccc1	17
Cc1oc(-c2ccc3c(c2)OCCO3)cc1C(=O)NC(CCC(=O)O)C(=O)O (configuration not stated)	-1
COCC(C)NC(=O)CCS(=O)(=O)c1nc(-c2ccc(OC)cc2)cc(C(F)(F)F)n1 (configuration not stated)	17
CCN1CCN(C(=O)c2cc3nc(-c4ccccc4)cc(C(F)(F)F)n3n2)CC1	11
O=C1c2ccccc2C(=O)N1CNc1ccccc1	17
COc1ccc(N2C(=O)CSC2c2ccc3c(c2)OCO3)c(OC)c1 (configuration not stated)	6
CC(C)NCC(O)Cn1c2c(c3ccccc31)CCc1c-2cnn1-c1ccccc1 (configuration not stated)	68*
CCn1nnc(-c2ccccc2NC(=O)C(F)(F)F)n1	-4
SMILES	RORa inhibitor
O=C(NCCCn1ccnc1)c1csc2ccccc12	4
COc1ccc(-c2cc(=O)n(-c3nc4ccccc4[nH]3)[nH]2)cc1	8
CCCCN1c2cc(C)c(O)cc2C(C(=O)OCC)C1C (configuration not stated)	5
O=C(c1cccnc1)N1CCN(C(=O)c2cccs2)CC1	-1
COCCn1c(SCC(=O)Nc2cccc(C)c2)nnc1C(C)C	-26
O=C(CSc1nnc(-c2cccs2)n1-c1ccccc1)Nc1ccccc1	7
